The text below walks through data of ChEMBL document CHEMBL3259624, “Netamines H-N, tricyclic alkaloids from the marine sponge Biemna laboutei and their antimalarial activity” (J Nat Prod, 2014).

The subject of assay [1] is KB. Nature of the assay: Cytotoxicity against human KB cells after 72 hrs. In kind it is functional, cell-based. In outline: (§1)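 KB cells exposed to compounds for 72 h, with DMSO-only cells as control. Proliferation was read with CellTiter 96 Aqueous One reagent and expressed as % inhibition of proliferation relative to the DMSO control, as mean ± SE of triplicate.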

For assay [2], the system named is KB. Nature of the assay: Cytotoxicity against human KB cells at 1 uM after 72 hrs. In kind it is functional, cell-based. In a few lines:
as §1

For a further assay, the system named is Plasmodium falciparum. Nature of the assay: Antiplasmodial activity against Plasmodium falciparum by LDH assay. In kind it is functional, organism-based.

pIC50: −log10 of the molar value. Active and inactive are the calls of the source. No cut-off for these calls is given here.

One may read the pIC50 as the negative decadic logarithm of the IC50, by convention in mol/L. High values mean a low IC50, low ones a high IC50. For `CCC/C=C\CC1=C2N=C(N)N[C@H]3CC[C@@H](C[C@H]1C)[C@@H]23` (relative stereo), the pIC50 in the assay on KB [1] was 6.00.

Consider `CC/C=C/C1=C2N=C(N)N[C@H]3CC[C@@H](C[C@@H]1C)[C@@H]23`, for which, in the assay with KB [2], the outcome was inactive.

Turning to `CCC/C=C\C[C@@H]1c2nc(N)nc3c2[C@@H](CC3)C[C@H]1C`, in the assay on KB [2], the result was inactive.

For `CCC[C@@H]1C[C@@H]2CC[C@@H]3NC(N)=NC(=C1CC)[C@H]23` (relative stereo), the pIC50 in the assay on Plasmodium falciparum is 5.62. Further, the outcome with KB [2] was inactive.

In the case of `CCCCCCC1=C2N=C(N)N[C@H]3CC[C@@H](C[C@H]1CCC)[C@@H]23`, the outcome in the assay on KB [2] was inactive.

In the case of `CCC/C=C\C[C@H]1c2nc(N)nc3c2[C@@H](CC3)C[C@H]1CCC`, the outcome in the assay on KB [2] was inactive.

For the molecule `CCC/C=C\C[C@H]1c2nc(N)nc3c2[C@@H](CC3)C[C@H]1C`, the pIC50 in the assay on Plasmodium falciparum was 4.68. In the assay with KB [2], the outcome was inactive.

In the case of `CCCC[C@@H]1c2nc(N)nc3c2[C@@H](CC3)C[C@H]1CCC`, the outcome with KB [2] was inactive.

`CCC/C=C\C[C@@H]1c2nc(N)nc3c2[C@@H](CC3)C[C@H]1CCC` (relative stereo): the result with KB [2] was inactive.
